Bioassay records as filed in PubChem.
HCV NS3 hel inh = HCV NS3 helicase inhibition; NS3 helicase DNA unwinding, Cy5 molecular beacon fluorescence; inhibition, % at 10.9 µM; hit rate 0.56% among 290,000;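 active = inhibition above the mean of all tested compounds plus 3 SD, set per campaign, cut at about 35% in these data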
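test system = hepatitis C virus NS3 helicase domain fragment enzyme | reagent = annealed dual-labelled DNA beacon duplex, ATP-started | times = 1 h at 25 °C | detection = Cy5 fluorescence, 0 and 60 min reads | read-out basis = percent inhibition from t60/t0 fluorescence ratio | control set = DMSO and thioflavine S | replication = one well per compound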
HSP90 refold inh = blocks HSP90-mediated luciferase refolding in reticulocyte lysate. Rabbit reticulocyte lysate, luciferase refolding luminescence, 3 h. inhibition, % at 5.6 µM. hit rate 0.91% among 290,000;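 active = inhibition above the screen-wide mean plus 3 SD, computed separately per campaign, cut at about 16% in these data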;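 note: inhibitors lower the luminescence because luciferase stays unfolded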
FID counter = fluorescent intercalator displacement, NS3 helicase counter-screen. AID 1845. inhibition, % at 7.9 µM. DNA fluorescent intercalator displacement, fluorescence. hit rate 0.17% among 290,000; in the data active = inhibition above about 37%;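 note: higher means more ethidium bromide displaced from hairpin DNA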
HSF1 inh = HSF1 inhibition | NIH3T3-HGL HSE-luciferase, MG132-induced, luminescence 8 h; stronger effect = lower value | activity change, negative = inhibition, % at 7.5 µM (by protocol) | hit rate 0.77% among 300,000 | AID 2098;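 active = more than half of replicate wells show activity change below -50%, luminescence cut by over half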;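 note: luciferase reports HSF-1 transcriptional activity via heat shock element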
core dimer inh = blocks dimerization of HCV core protein; TR-FRET GST/Flag-core106 dimerization, 1536-well; inhibition, % at 5 µM; hit rate 0.33% among 300,000;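 active = inhibition above the mean of all tested compounds plus 3 SD, set per screening campaign, cut at about 45% in these data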
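Assay system: Tagged HCV core106 pair (GST and Flag) | Buffer or medium: KF-containing HEPES buffer, pH 7.45, DTT, CHAPS, BSA | Also added: Eu donor and XL665 acceptor anti-tag antibodies | Dosing: One concentration, 5 µM, in 0.5% DMSO | Timing: 4 h at 22.5 °C | Technique: TR-FRET 671 and 617 nm emission | Repeats: Singlicate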
HSF-1 act = increases HSF-1 driven luciferase reporter signal; NIH3T3-HGL HSF-1 luciferase reporter, MG132, 8 h; 100% = twice DMSO control signal; activation, % at 9 µM; hit rate 1.7% among 300,000; AID 504408;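 active = mean replicate activation of at least 50% with a set share of replicates each reaching 50%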
Numbers stand for hits; - = inactive; . = no result shown. An excerpt weighted towards active compounds, which were near 3.9% of everything screened.

SMILES	HCV NS3 hel inh	HSP90 refold inh	FID counter	HSF1 inh	core dimer inh	HSF-1 act
COc1ccc(OC)c(N(CC(=O)NC2CCCC2)S(=O)(=O)c2ccc(OC)c(OC)c2)c1	-	-	-	-	-	-
CCc1nccn1C(=O)c1cnn2c(C(F)F)cc(-c3ccc(C)cc3)nc12	-	-	-	-	-	-
O=C(c1ccccc1NS(=O)(=O)c1cccc([N+](=O)[O-])c1)N1CCOCC1	-	-	-	-	-	-
CCCc1cc(=O)oc2c3c(cc(OCC(=O)N[C@@H](CSC)C(=O)O)c12)OC(C)(C)CC3	-	-	-	-	.	-
CCOc1ccc(Nc2nc(NCC3CCCO3)c3ccccc3n2)cc1 (stereo unspecified)	-	-	39	-	-	-
CCOC(=O)c1c(C)[nH]c(C)c1S(=O)(=O)N1CCCCC1	-	-	-	-	-	57
COc1ccc(/C=N/Nc2ccc([N+](=O)[O-])cc2)cc1O	-	-	-	-	-	-
O=C1C2C3CCCC3=C3CCCC3C2C(=O)N1c1ccc(Cl)cc1 (stereo unspecified)	-	-	-	-	52	-
CC(=O)c1cc(NC(=O)c2ccccc2)c(=O)oc1C	-	-	-	-	-	-
COc1cc(/C=C(\C#N)c2ccccn2)ccc1OCc1ccc(Cl)cc1	-	-	-	-	-	68
CC(C)(C)c1ccc(C(=O)NCC(=O)N2CCCCCC2)cc1	-	-	-	-	-	-
O=[N+]([O-])c1ccc(C2CN=C(Nc3ccccc3)S2)cc1 (stereo unspecified)	-	-	-	-	-	65
CCOc1cc(-c2c(C#N)c(N)nc3c2CCc2ccccc2-3)ccc1O	-	-	-	-	-	-
Cc1cc(N2CCC(C)CC2)c(F)cc1[N+](=O)[O-]	-	-	-	-	-	-
Cc1cccc2cc(C(c3nnnn3C(C)(C)C)N(Cc3ccco3)CC3CCCO3)c(=O)[nH]c12 (stereo unspecified)	-	-	-	-	-	-
COc1cccc(C(=O)c2c[nH]c(C(=O)NCc3ccco3)c2)c1	-	-	-	-56	-	-
CC(=O)c1cccc(S(=O)(=O)N2CCN(c3nc4cc(C)cc(C)c4cc3C#N)CC2)c1	-	-	-	-	70	-
NC(=O)c1ccsc1NC(=O)CSc1ccccc1F	-	-	-	-	-	58
Cc1ccc(C(=O)OCC(=O)c2ccc(Cl)s2)s1	-	-	-	-	-	60
O=C(CCC1CCCN(C(=O)c2cc3ccccc3o2)C1)NCc1ccc(F)c(F)c1 (stereo unspecified)	-	-	-	-	-	52
CCOC(=O)c1cnc(N)nc1C(F)(F)F	-	-	-	-	-	-
CN(C)/C=C/C(=O)/C=C/c1cn(-c2ncc(C(F)(F)F)cc2Cl)c2ccccc12	-	-	-	-	58	-
COc1cc(/C=N/OCC(=O)Nc2cc(C)cc(C)c2)ccc1OCc1ccc(Cl)cc1	-	-	-	-	-	71
CCOC(=O)c1nnn(CC(=O)NC(=O)Nc2ccccc2)c1C(=O)OCC	-	-	-	-	-	-
COc1ccc(Cc2nc3ccc(C(=O)NCCc4ccccn4)cc3o2)cc1OC	-	-	-	-	-	-
SMILES	HCV NS3 hel inh	HSP90 refold inh	FID counter	HSF1 inh	core dimer inh	HSF-1 act
O=C(Oc1ccc2ccc(=O)oc2c1)c1ccc([N+](=O)[O-])cc1	-	-	-	-	-	-
O=C1CC(c2ccc(Cl)cc2)n2nc(NS(=O)(=O)c3ccc(F)cc3)nc2N1 (stereo unspecified)	-	-	-	-	-	64
CCn1c(SCC#N)nc2ccccc2c1=O	-	-	-	-	-	-
O=C(CN1C(=O)NC2(CCCc3ccccc32)C1=O)Nc1cccc(S(=O)(=O)N2CCCCC2)c1 (stereo unspecified)	-	-	-	-	-	58
CC(C)C(C(=O)NCc1ccccc1)N(CC1CCCO1)C(=O)CNS(=O)(=O)c1ccccc1 (stereo unspecified)	-	-	-	-	-	83
O=C(Nc1ccc(Cl)cc1)Nc1csc([N+](=O)[O-])c1	-	-	-	-	-	84
Cn1cc(C(=O)Nc2ccc(Cl)cc2)c(C(F)(F)F)n1	-	-	-	-	-	-
C/C(N)=C(/C#N)C(=O)CSc1nc2cc(Cl)ccc2s1	-	-	-	-	-	76
COc1ccccc1OCC(=O)Nc1ccc(S(=O)(=O)N2CCN(C)CC2)cc1	-	-	-	-	-	-
CC(C(=O)N1CCN(c2ccc([N+](=O)[O-])cc2)CC1)N1C(=O)C2CC=CCC2C1=O (stereo unspecified)	-	-	-	-	-	-
CCC(=O)OC1(C)C(=O)C=C2C=C(CCCC(=O)OC)OC=C2C1=O (stereo unspecified)	.	.	.	-	53	-
COc1ccc(C2c3c(ncn(CCCO)c3=N)Oc3ccc4ccccc4c32)cc1 (stereo unspecified)	-	-	-	-	-	58
CCC(=O)N1N=C(c2c(-c3ccccc3)c3cc(Cl)ccc3[nH]c2=O)CC1c1ccco1 (stereo unspecified)	-	-	-	-	-	-
CCCc1cc2c(=O)c(-c3ccc4c(c3)OCCO4)coc2cc1OC(=O)c1ccco1	-	-	-	-	-	64
CCOc1ccc(NC(=S)N2CCN(c3ccc(N4CCOCC4)nn3)CC2)cc1	-	-	-	-	-	-
CC(/C=C/c1cccs1)=C\C(=O)O	-	-	-	-	-	92
O=C1N/C(=C\c2ccccc2)c2ccccc21	-	-	-	-	-	-
COc1ccc(S(=O)(=O)N(C)c2ccc(C(=O)NCc3ccccn3)cc2)cc1	-	-	-	-	-	68
Oc1ccc(-c2nc3ccccc3s2)cc1	-	-	-	-	-	-
CC(/C=C1\SC(=S)N(CC(=O)N2CCN(c3ccccc3)CC2)C1=O)=C\c1ccccc1	-	-	-	-	50	-
COc1ccc(CN2C(=O)C(Cc3ccccc3)Nc3ncnc(N4CCc5ccccc5C4)c32)cc1 (stereo unspecified)	.	.	.	-	-	71
O=C(CCC1CCCN(C(=O)c2ccncc2)C1)NCc1ccc(F)c(F)c1 (stereo unspecified)	-	-	-	-	-	-
COc1ccc(/C=C2\SC(=N)N(c3nccs3)C2=O)cc1OC	-	-	-	-	-	-
CC(=O)Nc1ccc(OCCOc2ccc(/C=C3/C(=N)N4C=CSC4=NC3=O)cc2)cc1	-	-	-	-	-	-
COc1ccc(C(=O)O/N=C(\N)c2ccccc2)cc1OC	-	-	-	-	-	56
O=C(Nc1ccc2c(c1)OCO2)c1ccncc1	-	-	-	-	-	-
Cc1ccc(Nc2ncnc3c2oc2ccccc23)cc1	-	-	-	-	-	-
COc1ccc(C2CC3CC(c4ccccc4)N2O3)cc1 (stereo unspecified)	-	-	-	-	-	-
